Measured values: PubChem BioAssay AID2097 (Broad Institute, 2009)
Screen size: about 300,000 compounds; about 120 (0.04%) were called active.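 The calls were made as follows: active = more than half of replicate wells score below -50%, meaning over 50% inhibition versus plate controls; inconclusive = some replicates but at most half score below -50%; inactive = no replicate scores below -50%.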 What follows is part of a selection rich in actives, with near analogues and random picks from the rest.

Molecular target: Glycogen synthase kinase-3 beta (Homo sapiens) (UniProt P49841)
Sequence (P49841 whole entry, looked up): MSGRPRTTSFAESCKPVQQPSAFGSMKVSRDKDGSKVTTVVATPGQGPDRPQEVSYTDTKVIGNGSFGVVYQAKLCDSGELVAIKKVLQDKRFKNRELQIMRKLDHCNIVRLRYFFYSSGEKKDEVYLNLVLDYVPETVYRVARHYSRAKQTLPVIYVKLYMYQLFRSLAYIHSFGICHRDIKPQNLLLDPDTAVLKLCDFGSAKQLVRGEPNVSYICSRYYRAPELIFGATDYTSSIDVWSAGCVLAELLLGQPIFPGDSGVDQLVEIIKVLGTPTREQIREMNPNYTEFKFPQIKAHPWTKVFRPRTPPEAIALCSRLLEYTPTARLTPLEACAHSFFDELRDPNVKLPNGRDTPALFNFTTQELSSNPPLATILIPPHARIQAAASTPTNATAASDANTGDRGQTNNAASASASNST
Assay: blockers of GSK3B enzyme activity – biochemical, cell-free homogeneous, HTS, primary screen (AID 2097);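 also: 0% = median DMSO wells and -100% = median GW8510 positive control wells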
Conditions: GST-GSK3beta kinase, ADP-Glo luminescence, 60 min; at 10 µM; active compounds read low
In short: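 Assay system: GST-fused GSK3beta enzyme, cell-free / Medium: Tris pH 7.5 buffer with MgCl2, DTT, BSA, heparin / Also added: peptide substrate plus 25 µM ATP (final) / Compound: 10 µM single point / Timing: kinase reaction with compound 60 min at room temperature / Detection: ADP-Glo luminescence / Benchmarks: DMSO neutral wells and GW8510 at 20 µM as positive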

Activity score (negative = inhibition), inactive:
COc1ccc(N(Cc2ccc(N(C)C)cc2)C(=O)c2ccc(S(C)(=O)=O)cc2)cc1 1.2%
O=C(NCc1cccnc1)c1cc(S(=O)(=O)N2CCOCC2)c(Cl)cc1Cl -0.415%
CC1CC2=C(CC1/C=N/NC(N)=S)C(C)(C)CCC2 (stereo not drawn) -1.32%
CC1(C)Cc2ccccc2/C(=C/C(=O)c2ccccc2)N1 -1.05%
O=CN1CCN(C(=O)c2ccc3c(c2)OCO3)CC1 2.93%
COc1ccc(CCC(C)N2CCc3ccccc3C2)cc1 (stereo not drawn) 3.34%
CCS(=O)(=O)N1CCC(N2CCN(c3ccccc3)CC2)CC1 1%
COc1ccccc1C(=O)Nc1ccnn1C1CCN(C(=O)C(C)(C)C)CC1 -0.909%
COc1ccc2ccccc2c1CNCc1ccccn1 -4.15%
CCCCn1c(=O)c(CCC(=O)OCC(=O)Nc2ccc(C)c(Cl)c2)nc2ccccc21 -3%
COc1ccc(CCc2nc(-c3cccs3)no2)cc1 2.12%
Cc1cc(C)c(-c2csc(NC(=O)CCCc3nc4ccccc4c(=O)[nH]3)n2)c(C)c1 2.17%
CCOC(=O)C[C@H]1c2ccc(C(F)(F)F)cc2S(=O)(=O)N1c1ccccc1 3.21%
O=C(O)C1CCCN1C1=NS(=O)(=O)c2ccccc21 (stereo not drawn) 1.84%
C1=C(N2CCOCC2)/C(=C/c2nc3ccccc3[nH]2)CC1 -1.13%
CC(C)Nc1nnc(SC(C)C(=O)N(C)C2CCCCC2)s1 (stereo not drawn) -10.4%
COc1ccc(C(=O)Oc2ccc(-c3nnco3)cc2)cc1S(=O)(=O)N1CCOCC1 2.99%
COc1ccc(Cl)cc1NC(=O)CN(C)C(=O)CCCc1c[nH]c2ccccc12 -0.853%
O=C(C1CCN(S(=O)(=O)Cc2ccccc2)CC1)N1CCCc2ccccc21 4.16%
CCc1noc(C)c1C(=O)N1CCCSC1=Nc1ccccc1OC 3.72%
O=C(NCc1ccco1)C1CCCN1S(=O)(=O)c1ccccc1C(F)(F)F (stereo not drawn) 1.38%
CC(C)(C)NC(=O)CSC(=Nc1ccccc1F)NC#N 0.51%
O=C(C1CC1)N1N=C2CCCCC2C1(O)C(F)(F)F (stereo not drawn) -1.66%
Cc1ccc(C2=NN(C)c3nc4ccccc4n3C2)cc1 1.54%
Cc1nnc(C)c2c(C)n(N)c(C)c12 1.96%
CCCN1C2CCCC1CC(NC(=O)c1cccc(OC)c1)C2 (stereo not drawn) 2.34%
CN(CCNC(=O)c1cc2c(-c3ccccc3F)nn(C)c2s1)C1CCCCC1 -2.3%
COC(=O)c1ccc(CN2C(=O)NC(c3ccccc3)(c3ccccc3)C2=O)o1 -0.96%
CCn1cc(C(=O)N[C@@H](C)C(=O)NCCO)c(=O)c2cc3c(cc21)OCO3 -0.599%
O=[N+]([O-])c1cc([N+](=O)[O-])c(Oc2cc(F)cc(F)c2F)cc1NN1CCCCC1 -1.52%
CC(NC(=O)C1CCCN(S(=O)(=O)c2ccc(-n3cnnn3)cc2)C1)c1ccc(F)cc1 (stereo not drawn) -1.62%
COc1cc(NC(=O)C2CCN(c3cnccn3)CC2)cc(OC)c1 -0.841%
O=c1[nH]c2ccccc2n2c(-c3ccccc3)nnc12 -0.961%
CCCCN(C(=O)CSCC(=O)Nc1ccc(OC)cc1)c1c(N)n(CCC)c(=O)[nH]c1=O -1.15%
Cc1nnsc1S(=O)(=O)Cc1ccccc1Cl -0.424%
CC(=O)N1c2ccc(S(=O)(=O)N3CCCC(C(=O)Nc4ccc(C)cc4C)C3)cc2CC1C (stereo not drawn) 0.432%
CCOC(OCC)c1ccc(/C=C\c2nccc(N)n2)cc1 -5.66%
Cc1cccc(CCNS(=O)(=O)c2ccc(S(=O)(=O)NC3CCCC3)cc2)c1 -0.921%
COc1ccc(C)cc1N(C)C(=O)c1coc(=O)c2ccccc12 3.14%
COc1ccc(Cl)cc1NC(=O)C(C)N1CCc2ccccc21 (stereo not drawn) 0.322%
COC(=O)[C@]1(C)N[C@H](c2ccc(-c3ccc(Cl)c(Cl)c3)cc2)[C@@H]2C(=O)N(C)C(=O)[C@@H]21 -2.15%
Cc1cc(C)c(S(=O)(=O)c2ccccc2)c(OC(=O)c2c(F)cccc2Cl)n1 7.18%
N#Cc1ccccc1Sc1ccccc1C(=O)OCC(=O)NC1CCCCC1 5.54%
Cc1cc(Br)ccc1NC(=O)c1cnc(N2CCN(c3ccccn3)CC2)c2ccccc12 -4.35%
Cc1nnc(NC(=O)CCC(=O)N2CCC(C)CC2)s1 0.523%
Cc1ccc(NC(=O)c2ccc(CSc3ncnc4nc[nH]c34)cc2)c(C)c1 -7.49%
Cc1ccc2nc(NC(=O)CSc3nc(=O)n(CCCN(C)C)c4c3CCC4)sc2c1 2.91%
Cn1c(=O)c(=O)n(C)c2cc(S(=O)(=O)CCC(=O)N3CCCCC3)ccc21 2.02%
CCN(c1ccc2c(c1)OCO2)S(=O)(=O)c1cc(Br)cc2c1N(C(=O)C1CC1)CC2 -2.85%
CCC1(CC)NC(=O)N(CC(=O)OCC(=O)Nc2ccc(C(F)(F)F)cc2)C1=O -0.836%
COC(=O)c1cc2n(n1)CCCNC2=O 2.64%
O=C(NC1CCCC1)C(NS(=O)(=O)c1ccc(Br)s1)c1ccccc1 (stereo not drawn) -0.275%
O=C(O)c1ccc2c(=O)n3c(nc2c1)/C(=C/c1ccc(OC(F)F)cc1OC(F)F)CC3 -1.21%
COCCNC(=O)C1CCN(S(=O)(=O)c2ccc3c(c2)OCCO3)CC1 -2.22%
O=C(Nc1cccc(F)c1)N1C2CCC1CC(O)(c1cccnc1)C2 (stereo not drawn) 2.54%
CC(C)NS(=O)(=O)c1ccc(OCC(=O)NC2CCCCCC2)cc1 1.95%
CC(C)NC(=O)c1ccccc1S(=O)c1ccccc1C#N (stereo not drawn) -1.11%
CC(=O)Nc1nc2c(s1)C(=O)NCC(C)(C)C2 3.79%
